Screens deposited in PubChem BioAssay by several laboratories.
NR2E3 ag-1 = agonists of human NR2E3 nuclear receptor. Q9Y5X4. CHO-S Gal4-NCOR/VP16-NR2E3 two-hybrid, luciferase. inhibition of corepressor binding, % at 3.98 µM. 360,000 tested, 0.35% active. AID 602229;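 active = inhibition above the mean of all tested compounds plus 3 SD, cut at about 70% in these data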;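 note: 0% = DMSO with NR2E3 transfected cells and 100% = cells lacking NR2E3 construct; higher means lower luciferase signal from less NR2E3 corepressor binding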
V-ATPase pHluor = alters yeast V-ATPase proton transport. S. cerevisiae, pHLuorin cytosolic pH fluorescence. response, % at 10 µM. 350,000 tested, 0.37% active. AID 504577; in the data active = response mostly above about 7.3%, no sharp cut-off; inactive = mostly below about 5.4%; note: actives read high
NR2E3 ag-2 = agonists of human nuclear receptor NR2E3. Q9Y5X4. GST-NR2E3/biotin-RetCOR TR-FRET, 1536-well. inhibition of corepressor binding, % at 4.78 µM. 320,000 tested, 0.12% active. AID 2300;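 active = percent inhibition above the cutoff of mean plus 3 SD of all tested compounds, set per screening campaign, cut at about 20% in these data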;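 note: 0% = DMSO wells and 100% = biotin wells as full block of FRET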
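System: GST-tagged NR2E3 plus biotinylated RetCOR corepressor; Buffer or medium: pH 7.5 Tris-based buffer; Probe or stimulus: RetCOR corepressor, biotinylated, 7 nM; Doses: compound at 4.8 µM, single dose; Schedule: 5 h incubation at 4 °C; Technique: time-resolved FRET; Evaluation: percent inhibition of TR-FRET ratio; Replication: one well per compound, singlicate testing.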
HIV Env fusion = blocks HIV Env-driven cell-cell fusion; 360,000 tested, 1.1% active; inhibition, % at 12.3 µM; HeLa-JRFL Env/CEM21 cell fusion, luciferase;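 active = mean replicate inhibition score of at least 50 and every replicate individually at or above 50; inconclusive = only one of the two criteria met; inactive = mean below 50 and not all replicates reaching 50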;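 note: 0% = plate neutral controls and 100% = maraviroc near 300 nM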
GalR3 antagonist = blocks the human galanin receptor 3. O60755. inhibition, % at 3 µM. 360,000 tested, 0.44% active. HEK293 GalR3-CNG cAMP membrane potential fluorescence; galR3 body fused to GalR1 C-terminus;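 active = inhibition above the screen-wide average plus 3 SD, cut at about 13% in these data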;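 note: forskolin and galanin both at EC90 stimulate the cells; cAMP rise reported by CNG channel membrane potential dye signal; 0% = forskolin plus galanin with DMSO and 100% = forskolin alone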
Target sequence (O60755 1-299 limits assumed): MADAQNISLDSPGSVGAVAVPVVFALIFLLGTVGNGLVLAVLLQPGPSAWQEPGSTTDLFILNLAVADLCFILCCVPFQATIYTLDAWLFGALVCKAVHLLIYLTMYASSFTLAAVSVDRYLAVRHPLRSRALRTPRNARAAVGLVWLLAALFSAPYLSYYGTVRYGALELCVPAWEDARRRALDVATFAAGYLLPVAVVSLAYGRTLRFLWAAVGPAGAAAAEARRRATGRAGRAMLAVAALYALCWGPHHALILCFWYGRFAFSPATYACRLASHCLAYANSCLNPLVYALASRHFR
GAA850 FXN act = increases GAA850 frataxin promoter reporter activity; HEK293 lucGAA850 FXN promoter luciferase reporter, 24 h; percent of 10 µM SAHA response; activation, % at 6 µM; 360,000 tested, 0.56% active; AID 540364;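 active = activation above the average of all compounds screened plus 3 SD, cutoff fixed separately per campaign, cut at about 7.5% in these data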;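 note: 0% = DMSO wells and 100% = 10 µM SAHA wells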
NR2E3 ag conf = confirmation of human NR2E3 agonists | inhibition, % at 3.98 µM | CHO-S mammalian two-hybrid NR2E3-NCOR, luciferase luminescence | 2,300 tested, 51% active | shares compounds with NR2E3 ag-1;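 active = average inhibition above a cutoff equal to the mean inhibition of all tested compounds plus one SD, cut at about 70% in these data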;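 note: 0% = DMSO in NR2E3 cells and 100% = DMSO in cells lacking NR2E3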
VP16 counter = counter-screen for NR2E3 agonists: GAL4-VP16 reporter inhibitors; shares compounds with NR2E3 ag-1; CHO-S GAL4-VP16 luciferase reporter, luminescence; inhibition, % at 3.98 µM; 2,300 tested, 29% active;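 active = mean inhibition above a cutoff equal to the average over all tested compounds plus one standard deviation, cut at about 70% in these data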;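 note: luciferase from a UAS reporter driven by GAL4-VP16 transactivation; 0% = DMSO with VP16-transfected cells and 100% = DMSO with cells lacking VP16; higher means less reporter light so more repression of VP16 activity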
* marks the source's active call; other numbers are inactive results; ? = inconclusive; / = no result given; [ ] = another dose, or the depositor's remark. Rows were chosen to be rich in hits. Some 2.2% of all compounds tested hit in one or more screens of this group.

SMILES | NR2E3 ag-1 | V-ATPase pHluor | NR2E3 ag-2 | HIV Env fusion | GalR3 antagonist | GAA850 FXN act | NR2E3 ag conf | VP16 counter
CCc1cc(OCCCSc2nc(C)cc(=O)[nH]2)ccc1Cl | 56.3 | 1.2 | 2.7 | 31.0 | -5.7 | -0.3 | 76.2* | 42.9
NC(=S)N/N=C/c1c(O)ccc2ccccc12 | 74.9* | -3.2 | -1.9 | 49.9 | 2.0 | -0.7 | 1.5 | 9.9
CN(CCOc1ccc(Cl)cc1)C(=O)c1cccc(S(=O)(=O)N2CCN(c3ccccc3)CC2)c1 | 84.6* | -4.0 | / | / | -7.8 | -2.8 | 92.5* | 81.2*
CC(C)c1ccc(C(C)NC(=S)NC2CCCCC2)cc1 (stereo not given) | 50.4 | 0.1 | / | 4.7 | -4.2 | -2.1 | 10.9 | 15.8
O=S(=O)(c1cccc(NC(=S)N2CCN(c3cccc(Cl)c3)CC2)c1)C(F)F | 54.1 | 1.6 | 4.8 | 24.7 | -6.2 | -1.3 | 80.1* | 68.6
CCCCCCNc1cc2n(c(=O)n1)CCc1cc(OC)c(OC)cc1-2 | -14.4 | -2.7 | -3.0 | -0.3 | 7.0 | 5.3 | / | /
C[C@H](CO)N1C[C@H](C)[C@@H](CN(C)C(=O)Nc2ccc3c(c2)OCCO3)OCc2cnnn2CCCC1=O | 62.7 | -0.3 | / | -26.9 | -4.3 | -5.9 | 7.8 | -22.2
COc1ccc(CNS(=O)(=O)c2ccc3c(c2)CC(C)N3C(=O)C2CC2)cc1 (stereo not given) | 95.2* | -3.5 | 0.5 | 6.2 | -9.1 | 1.2 | 89.3* | 75.2*
CC1=C(C(=O)NC2CCCc3c2cnn3-c2ccc(F)cc2F)OCCO1 (stereo not given) | 65.8 | -3.4 | 3.2 | -0.9 | -1.2 | -0.5 | 28.0 | 33.4
COc1cccc(CN(C)C(=O)c2cccc(S(=O)(=O)N3CCN(Cc4ccccc4)CC3)c2)c1OC | 63.3 | 2.3 | / | / | -3.4 | -3.2 | 65.7 | 46.1
N#Cc1c(-c2ccccc2)nc(SCc2ccc(Cl)cc2)[nH]c1=O | 72.2* | -2.1 | 5.6 | 6.6 | -9.4 | 1.3 | 58.4 | 35.7
Cc1ccccc1NC1=C/C(=N\S(=O)(=O)c2cccs2)c2ccccc2C1=O | 54.7 | 1.2 | 5.2 | 120.6* | -7.9 | -16.2 | 99.6* | 99.1*
Cc1ccc(S(=O)(=O)Nc2ccc3nc(C)sc3c2)c(C)c1 | 67.3 | -4.0 | -0.2 | / | -7.3 | -0.4 | 72.0* | 64.4
CCc1cc(C(=O)NC2CCCN(Cc3ccccc3F)C2)n(C)n1 (stereo not given) | 69.1 | 2.6 | -1.0 | 0.4 | -1.2 | -2.2 | 37.5 | 44.3
CC(C)(C)c1ccc(CC(=O)N2CCC2(C)C(=O)Nc2ccc3[nH]ncc3c2)cc1 (stereo not given) | 57.0 | / | / | -2.3 | -3.8 | 1.9 | 36.8 | 44.9
N#CC1=C(N)N2C(=C(C#N)C1c1ccccc1)Sc1ccccc12 (stereo not given) | / | / | 2.1 | / | / | / | / | /
CCCNC(=O)C[C@@H]1C[C@@H]2c3cc(NC(=O)COC)ccc3O[C@@H]2[C@H](CO)O1 | / | / | / | -6.0[16.7 µM] | / | / | / | /
Cc1nc2ccc(NS(=O)(=O)c3cccc([N+](=O)[O-])c3)cc2s1 | 62.8 | -1.4 | / | 3.2 | -5.8 | -2.1 | 85.3* | 72.3*
OC1(c2cccc(C(F)(F)F)c2)CCN(c2ncnc3c2[nH]c2ccccc23)CC1 | 59.5 | 2.6 | 2.8 | ? | 0.7 | 1.6 | 40.4 | 27.7
Cc1nnc(N/N=C/c2ccc(Br)cc2)n1N | 57.0 | 2.5 | 0.5 | 10.9 | -8.5 | -1.3 | -6.6 | 6.4
CCCCCCCCCCOC(=O)Cn1c(COc2ccccc2OC)[n+](C)c2ccccc21 | 47.9 | 1.1 | -0.1 | 86.3* | 4.3 | -1.9 | 95.0* | 68.9
CC1(C)OC2C(O1)[C@@H](CO)O[C@H]2n1cnc2c(N)ncnc21 (stereo not given in full) | -16.3 | -0.5 | -1.4 | -28.3 | -0.3 | 1.1 | / | /
Cc1ccc(/C=C2\SC(=S)N(CCCC(=O)Nc3cccc(C(=O)O)c3)C2=O)cc1 | 84.8* | -0.3 | 1.8 | -134.5 | -0.1 | -4.5 | 40.4 | 89.2*
O=C(C[C@H]1C[C@H]2c3cc(NC(=O)C4CCOCC4)ccc3O[C@H]2[C@@H](CO)O1)NCc1ccccc1 | / | / | / | 22.9[16.7 µM] | / | / | / | /
Cc1ccc(NS(=O)(=O)c2cccc(C(=O)NC3CCN(Cc4ccccc4)CC3)c2)cc1 | 1.4 | 0.5 | / | 9.5 | -6.9 | -2.0 | / | /
